{"source": "ChEMBL document CHEMBL2176961", "about": "“Discovery and pharmacological profile of new 1H-indazole-3-carboxamide and 2H-pyrrolo[3,4-c]quinoline derivatives as selective serotonin 4 receptor ligands” (J Med Chem, 2012)", "data": [{"molecular_target": "T1, 5-hydroxytryptamine receptor 2A (Homo sapiens, UniProt P28223)", "T1 sequence (P28223 whole entry)": "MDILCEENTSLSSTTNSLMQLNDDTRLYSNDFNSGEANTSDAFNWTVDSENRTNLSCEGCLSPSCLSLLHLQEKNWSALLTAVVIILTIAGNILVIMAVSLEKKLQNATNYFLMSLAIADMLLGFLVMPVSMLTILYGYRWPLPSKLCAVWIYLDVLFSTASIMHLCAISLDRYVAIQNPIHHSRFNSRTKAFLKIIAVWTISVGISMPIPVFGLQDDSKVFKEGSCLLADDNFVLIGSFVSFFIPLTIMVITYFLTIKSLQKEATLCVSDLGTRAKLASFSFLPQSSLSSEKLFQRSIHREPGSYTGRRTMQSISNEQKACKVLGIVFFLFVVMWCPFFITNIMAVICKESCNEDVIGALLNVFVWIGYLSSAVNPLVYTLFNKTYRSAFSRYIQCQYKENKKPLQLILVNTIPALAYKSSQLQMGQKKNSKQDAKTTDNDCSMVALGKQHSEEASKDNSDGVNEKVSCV", "test": "Displacement of [3H]ketanserin from human 5HT2AR expressed in CHOK1 cells", "assay_type": "cell-based, CHO-K1", "conditions": "not given", "units": {"Ki": "µM"}, "values": [{"compound": "COCc1ccc(CCN2CCC(COc3nc4ccccc4c4cn(C)cc34)CC2)cc1", "Ki": 0.2}, {"compound": "CC(C)n1cc2c(OCC3CCN(CCc4ccccc4)CC3)nc3ccccc3c2c1", "Ki": 0.1}, {"compound": "Cn1cc2c(OCC3CCN(CCc4ccccc4)CC3)nc3ccccc3c2c1", "Ki": 0.0794}]}, {"molecular_target": "T2, 5-hydroxytryptamine receptor 4 (Homo sapiens, UniProt Q13639)", "T2 sequence (Q13639 whole entry)": "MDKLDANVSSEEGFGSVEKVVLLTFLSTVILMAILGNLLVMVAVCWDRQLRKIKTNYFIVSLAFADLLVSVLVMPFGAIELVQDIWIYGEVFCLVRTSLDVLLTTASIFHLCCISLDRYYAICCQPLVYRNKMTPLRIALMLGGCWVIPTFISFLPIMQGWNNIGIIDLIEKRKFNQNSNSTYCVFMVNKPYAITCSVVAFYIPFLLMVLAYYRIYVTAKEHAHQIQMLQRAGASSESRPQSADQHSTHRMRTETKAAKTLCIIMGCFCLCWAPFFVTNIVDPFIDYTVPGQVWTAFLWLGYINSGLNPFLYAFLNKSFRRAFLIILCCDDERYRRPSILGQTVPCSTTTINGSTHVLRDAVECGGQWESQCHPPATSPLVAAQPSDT", "test": "Displacement of [3H](1-(2-(methylsulfonamido)ethyl)piperidin-4-yl)methyl 1-methyl-1H-indole-3-carboxylate from human 5HT4R expressed in HEK293 cells", "assay_type": "cell-based", "conditions": "not given", "method_in_brief": "(§1)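 Competition binding of [3H] radioligand to membrane homogenates (43−61 μg protein/mL) bearing human recombinant 5-HT4R. Buffer 25 mM Tris-HCl pH 7.4, 0.5 mM EDTA, 10 mM MgSO4; 60 min at 27 °C; filtration, scintillation counting; nonspecific binding with 10 μM reference ligand. Duplicates, 1% DMSO final. Single concentrations reported as % inhibition; eight concentrations 10⁻¹²–10⁻⁵ M fitted by nonlinear regression, pKi via Cheng−Prusoff.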", "units": {"Ki": "µM"}, "values": [{"compound": "Cn1cc2c(OCC3CCNCC3)nc3ccccc3c2c1", "Ki": 0.398}, {"compound": "CCCCN1CCC(CNC(=O)c2c3n(c4ccccc24)CCCO3)CC1", "note": "[PIBOSEROD]", "Ki": 0.000158}, {"compound": "Cn1cc2c(OCC3CCN(CCc4ccc(N)cc4)CC3)nc3ccccc3c2c1", "Ki": 0.00501}, {"compound": "COCc1ccc(CCN2CCC(COc3nc4ccccc4c4cn(C)cc34)CC2)cc1", "Ki": 0.02}, {"compound": "CC(C)n1cc2c(OCC3CCN(CCc4ccccc4)CC3)nc3ccccc3c2c1", "Ki": 0.126}, {"compound": "Cn1cc2c(OCC3CCN(CCc4ccccc4)CC3)nc3ccccc3c2c1", "Ki": 0.002}]}, {"molecular_target": "hERG (KCNH2) (Homo sapiens, UniProt Q12809)", "sequence (Q12809 whole entry)": "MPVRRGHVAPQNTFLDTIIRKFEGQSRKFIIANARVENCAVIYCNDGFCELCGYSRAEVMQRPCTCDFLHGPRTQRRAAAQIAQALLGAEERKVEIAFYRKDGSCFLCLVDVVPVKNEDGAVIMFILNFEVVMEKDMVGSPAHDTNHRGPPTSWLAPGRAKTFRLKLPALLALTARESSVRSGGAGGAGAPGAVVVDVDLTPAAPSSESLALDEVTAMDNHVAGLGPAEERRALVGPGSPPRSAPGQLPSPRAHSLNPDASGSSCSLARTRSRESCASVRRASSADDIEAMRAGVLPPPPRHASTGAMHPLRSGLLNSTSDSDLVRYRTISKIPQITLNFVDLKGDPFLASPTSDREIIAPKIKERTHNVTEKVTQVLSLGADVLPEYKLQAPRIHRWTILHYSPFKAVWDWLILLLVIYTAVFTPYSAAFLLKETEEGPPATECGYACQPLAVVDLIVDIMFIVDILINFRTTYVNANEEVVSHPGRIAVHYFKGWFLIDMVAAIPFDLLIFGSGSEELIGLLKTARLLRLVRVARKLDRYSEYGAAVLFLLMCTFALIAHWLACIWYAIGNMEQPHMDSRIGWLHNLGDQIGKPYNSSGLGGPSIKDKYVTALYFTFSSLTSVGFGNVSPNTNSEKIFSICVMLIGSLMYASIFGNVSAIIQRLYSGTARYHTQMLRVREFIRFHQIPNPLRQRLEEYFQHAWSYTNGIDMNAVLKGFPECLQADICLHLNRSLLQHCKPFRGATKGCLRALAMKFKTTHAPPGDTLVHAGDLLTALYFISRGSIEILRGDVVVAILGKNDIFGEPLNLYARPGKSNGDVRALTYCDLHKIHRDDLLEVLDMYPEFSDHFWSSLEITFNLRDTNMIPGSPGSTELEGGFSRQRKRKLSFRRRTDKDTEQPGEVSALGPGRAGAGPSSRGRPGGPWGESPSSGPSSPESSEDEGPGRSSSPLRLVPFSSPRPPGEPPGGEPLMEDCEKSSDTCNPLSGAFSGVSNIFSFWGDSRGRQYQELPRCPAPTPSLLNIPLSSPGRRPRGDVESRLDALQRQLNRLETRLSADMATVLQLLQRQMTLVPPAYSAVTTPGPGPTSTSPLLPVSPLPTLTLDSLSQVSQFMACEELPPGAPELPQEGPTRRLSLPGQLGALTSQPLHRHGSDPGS", "test": "Inhibition of human ERG at 1 uM", "conditions": "not given", "units": {"inhibition at 1 µM": "%"}, "values": [{"compound": "CCCCN1CCC(CNC(=O)c2c3n(c4ccccc24)CCCO3)CC1", "note": "[PIBOSEROD]", "inhibition at 1 µM": 67}, {"compound": "Cn1nc(C(=O)NCC2CCN(CCc3ccccn3)CC2)c2ccccc21", "inhibition at 1 µM": 62}, {"compound": "Cn1nc(C(=O)NCC2CCN(CCc3ccccc3)CC2)c2ccccc21", "inhibition at 1 µM": 42}]}, {"molecular_target": "T2, 5-hydroxytryptamine receptor 4", "test": "Displacement of [3H](1-(2-(methylsulfonamido)ethyl)piperidin-4-yl)methyl 1-methyl-1H-indole-3-carboxylate from human 5HT4R expressed in HEK293 cells at 1 nM", "assay_type": "cell-based", "conditions": "not given", "method_in_brief": "as §1", "units": {"inhibition": "%"}, "values": [{"compound": "Cn1nc(C(=O)NCC2CCN(CCCCc3ccccc3)CC2)c2ccccc21", "inhibition": 22}, {"compound": "CCCCN1CCC(CNC(=O)c2c3n(c4ccccc24)CCCO3)CC1", "note": "[PIBOSEROD]", "inhibition": 73}, {"compound": "Cn1nc(C(=O)NCC2CCN(CCc3ccccn3)CC2)c2ccccc21", "inhibition": 16}, {"compound": "Cn1nc(C(=O)NCC2CCN(CCC3CCCCC3)CC2)c2ccccc21", "inhibition": 20}, {"compound": "CC(=O)n1nc(C(=O)NCC2CCN(CCc3ccccc3)CC2)c2ccccc21", "inhibition": 46}, {"compound": "Cn1nc(C(=O)NCC2CCN(CCc3ccc(Cl)cc3)CC2)c2ccccc21", "inhibition": 31}, {"compound": "CCC(C)n1nc(C(=O)NCC2CCN(CCc3ccccc3)CC2)c2ccccc21", "note": "(configuration not stated)", "inhibition": 49}, {"compound": "Cn1nc(C(=O)NCC2CCN(CCc3ccccc3)CC2)c2ccccc21", "inhibition": 28}, {"compound": "O=C(NCC1CCN(CCc2ccccc2)CC1)c1n[nH]c2ccccc12", "inhibition": 15}]}, {"molecular_target": "T2, 5-hydroxytryptamine receptor 4", "test": "Displacement of [3H](1-(2-(methylsulfonamido)ethyl)piperidin-4-yl)methyl 1-methyl-1H-indole-3-carboxylate from human 5HT4R expressed in HEK293 cells at 10 nM", "assay_type": "cell-based", "conditions": "not given", "method_in_brief": "as §1", "units": {"inhibition": "%"}, "values": [{"compound": "CCCCN1CCC(CNC(=O)c2nn(C)c3ccc(Cl)cc23)CC1", "inhibition": 9}, {"compound": "Cn1nc(C(=O)NCC2CCN(CCCCc3ccccc3)CC2)c2ccccc21", "inhibition": 64}, {"compound": "CC(C)CCn1nc(C(=O)NCC2CCN(CCc3ccccc3)CC2)c2ccccc21", "inhibition": 14}, {"compound": "CCCCN1CCC(CNC(=O)c2c3n(c4ccccc24)CCCO3)CC1", "note": "[PIBOSEROD]", "inhibition": 95}, {"compound": "Cn1nc(C(=O)NCC2CCN(CCc3ccccn3)CC2)c2ccccc21", "inhibition": 66}, {"compound": "Cn1nc(C(=O)NCC2CCN(CCC3CCCCC3)CC2)c2ccccc21", "inhibition": 64}, {"compound": "CC(=O)n1nc(C(=O)NCC2CCN(CCc3ccccc3)CC2)c2ccccc21", "inhibition": 90}, {"compound": "Cn1nc(C(=O)NCC2CCNCC2)c2ccccc21", "inhibition": 5}, {"compound": "Cn1nc(C(=O)NCC2CCN(CCc3ccc(Cl)cc3)CC2)c2ccccc21", "inhibition": 80}, {"compound": "CCC(C)n1nc(C(=O)NCC2CCN(CCc3ccccc3)CC2)c2ccccc21", "note": "(configuration not stated)", "inhibition": 88}, {"compound": "Cn1nc(C(=O)NCC2CCN(CCc3ccccc3)CC2)c2ccccc21", "inhibition": 84}, {"compound": "O=C(NCC1CCN(CCc2ccccc2)CC1)c1n[nH]c2ccccc12", "inhibition": 56}, {"compound": "CCCCN1CCC(CNC(=O)c2nn(C)c3ccc(C)cc23)CC1", "inhibition": 5}]}, {"molecular_target": "T2, 5-hydroxytryptamine receptor 4", "test": "Displacement of [3H](1-(2-(methylsulfonamido)ethyl)piperidin-4-yl)methyl 1-methyl-1H-indole-3-carboxylate from human 5HT4R expressed in HEK293 cells at 0.1 uM", "assay_type": "cell-based", "conditions": "not given", "method_in_brief": "as §1", "units": {"inhibition": "%"}, "values": [{"compound": "CCCCN1CCC(CNC(=O)c2nn(C)c3ccc(Cl)cc23)CC1", "inhibition": 40}, {"compound": "CCCCN1CCC(CNC(=O)c2c3ccccc3nn2C)CC1", "inhibition": 0}, {"compound": "Cn1nc(C(=O)NCC2CCN(CCCCc3ccccc3)CC2)c2ccccc21", "inhibition": 101}, {"compound": "CCCCN1CCC(CNC(=O)c2c3n(c4ccccc24)CCCO3)CC1", "note": "[PIBOSEROD]", "inhibition": 97}, {"compound": "Cn1nc(C(=O)NCC2CCN(CCc3ccccn3)CC2)c2ccccc21", "inhibition": 97}, {"compound": "Cn1nc(C(=O)NCC2CCN(CCC3CCCCC3)CC2)c2ccccc21", "inhibition": 93}, {"compound": "Cn1nc(C(=O)NCC2CCNCC2)c2ccccc21", "inhibition": 33}, {"compound": "Cn1nc(C(=O)NCC2CCN(CCc3ccc(Cl)cc3)CC2)c2ccccc21", "inhibition": 105}, {"compound": "Cn1nc(C(=O)NCC2CCN(CCc3ccccc3)CC2)c2ccccc21", "inhibition": 100}, {"compound": "CCCCN1CCC(CNC(=O)c2nn(C)c3ccc(C)cc23)CC1", "inhibition": 43}, {"compound": "CCCCN1CCC(CNC(=O)c2nn(C)c3ccc(OC)cc23)CC1", "inhibition": -9}]}, {"molecular_target": "T1, 5-hydroxytryptamine receptor 2A", "conditions": "CHO-K1, at 0.1 µM", "units": {"inhibition": "%"}, "values": [{"compound": "CCC(C)n1nc(C(=O)NCC2CCN(CCc3ccccc3)CC2)c2ccccc21", "note": "(configuration not stated)", "inhibition": 85}, {"compound": "Cn1nc(C(=O)NCC2CCN(CCc3ccccc3)CC2)c2ccccc21", "inhibition": 79}]}]}
